From PubChem
tolC growth inh: growth inhibitors of E. coli tolC mutant, primary screen, strain BW25113 ΔtolC::kan, 384-well. 2.2% of 65,000 active. growth inhibition, % at 10 µM (by protocol). OD615;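 active means growth inhibition at or above a cutoff equal to the mean over every tested compound plus 3 SD, cut at about 60% in these data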;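 further: growth measured after 20 h incubation at 37 °C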
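Test system – E. coli BW25113 ΔtolC::kan, tolC deletion mutant strain · Detection – OD at 615 nm · Buffer or medium – LB with kanamycin 50 µg/mL · Times – 20 h compound exposure of bacteria at 37 °C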
PostGolgi ctrl: growth inhibition of yeast control strain, primary screen, counter-screen for post-Golgi transport modulator project; 5% of 98,000 active; AID 738, 2007; efflux-deficient yeast background strain, growth absorbance A615, 16 h; inhibition, % at 10 µM
D1 allo mod: D1 CRE-luciferase signal change, two-sided – cell-based, HEK293 D1, dopamine EC30, D1 allosteric modulator project, primary screen | dopamine EC30 potentiation; actives deviate in either direction | 5.9% of 58,000 active | D(1A) dopamine receptor (Homo sapiens), P21728 | B-score at 10 µM;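 active means luminescence count or its row- and column-corrected plate score outside the 99.7% band of the plate's sample wells, on either side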
Target sequence (P21728 whole entry, looked up): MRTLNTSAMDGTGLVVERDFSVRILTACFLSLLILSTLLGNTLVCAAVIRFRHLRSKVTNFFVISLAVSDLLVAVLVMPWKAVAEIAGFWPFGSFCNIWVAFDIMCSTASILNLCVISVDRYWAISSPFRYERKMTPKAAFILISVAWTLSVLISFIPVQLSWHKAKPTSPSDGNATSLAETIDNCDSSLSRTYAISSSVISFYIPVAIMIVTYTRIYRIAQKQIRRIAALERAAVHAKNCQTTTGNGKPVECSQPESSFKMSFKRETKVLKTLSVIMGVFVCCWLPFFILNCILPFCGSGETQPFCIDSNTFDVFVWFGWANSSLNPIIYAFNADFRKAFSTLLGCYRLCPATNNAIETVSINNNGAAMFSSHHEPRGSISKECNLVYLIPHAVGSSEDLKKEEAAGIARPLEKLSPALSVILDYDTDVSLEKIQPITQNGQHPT
Ecoli WT expand: growth inhibitors of wild-type E. coli, primary screen, strain BW25113, expanded library, OD600 | OD600 absorbance | growth inhibition, % at 100 µM | 0.15% of 98,000 active;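 active means growth inhibition above about 50% at one test dose, limit read from the data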;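 further: growth measured after 20 h incubation at 37 °C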
DAT uptake mod: changed hDAT dopamine uptake under cocaine IC80, either direction, primary screen, cocaine antagonist project, cell-based, LLC-PK1 hDAT, [14C]-dopamine uptake, MLSMR; Sodium-dependent dopamine transporter (Homo sapiens), Q01959; LLC-PK1 hDAT cells, [14C]-dopamine uptake with cocaine IC80; actives deviate in either direction; B-score at 10 µM; 1.3% of 110,000 active;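 active means Z score or B-score, a plate-position-corrected score, falls beyond the plate's 99.7% confidence bounds, in either direction; inactive means both scores lie inside the 99.7% bounds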
PostGolgi yeast: phenotypic screen on post-Golgi transport, primary screen; inhibition, % at 10 µM; post-Golgi transport phenotypic cell assay; AID 739, 2007; 0.9% of 98,000 active;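 further: yeast cells grown in 1536-well plates; yeast grown about 18 h at 30C before absorbance read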
D1 PAM confirm: D1 receptor positive allosteric modulators, retest, confirmation, cell-based, HEK293 D1, CRE-luciferase, duplicate; 88% of 2,200 active; dopamine EC30 potentiation; stronger effect = higher value; luminescence at 10 µM; shares compounds with D1 allo mod;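 active means luminescence in either of two replicates above the same-plate mean plus 3 SD of the low-dose dopamine control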
D1 ag no DA: D1 receptor agonism without dopamine, confirmation, mechanism study for D1 allosteric modulator project, cell-based, HEK293 D1, CRE-luciferase, secondary assay 1 | shares compounds with D1 allo mod | luminescence, no dopamine; stronger effect = higher value | luminescence at 10 µM | 0.8% of 1,900 active; in the data active means luminescence above about 3900
Isoprot counter: isoproterenol response counter-screen activity for D1 modulators; calls only at 10 µM; HEK293 D1 CRE-luciferase, isoproterenol EC30 counter-screen; AID 647; shares compounds with D1 allo mod; 63% of 2,200 active;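 active means luminescence in either replicate above plate mean of wells with a partly effective reference agonist dose plus 3 SD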;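 further: isoproterenol raises cAMP through native beta-adrenoceptor Gs so signal bypasses D1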
Of the large screens only hits and unclear results are named; the others gave an inactive call (follow-up assays come after a bar, where shown). Compounds with a hit are over-represented: about 9.3% of the library has one in this group of screens. Unless noted, no stated cut-off is given here; in the data, active means inhibition above about 30%; inactive means the rest.

COc1ccc(Cl)cc1S(=O)(=O)N1CCCC1	none (no result: tolC growth inh, D1 allo mod)
Nc1c(C(=O)c2ccc(F)cc2)oc2ccccc12	D1 allo mod 11.1 | D1 PAM confirm 24288 | D1 ag no DA inactive | Isoprot counter active
C=C(C)c1cccc(C(C)(C)NC(=O)Nc2cc(C)ccc2OC)c1	none (no result: tolC growth inh, D1 allo mod)
COc1c(S(=O)(=O)n2nc(C)cc2C)ccc(Cl)c1Cl	PostGolgi ctrl 31.1, D1 allo mod 3.64 | D1 PAM confirm 12296 | D1 ag no DA inactive | Isoprot counter inactive
COc1ccc(-c2noc(-c3ccco3)n2)cc1OC	D1 allo mod 5.22 | D1 PAM confirm 18728 | D1 ag no DA inactive | Isoprot counter inactive
CCOc1ccc(C(=O)Nc2nnc(C)s2)cc1OCC	D1 allo mod 5.93 | D1 PAM confirm 13964 | Isoprot counter active
OC(CN1CCOCC1)CN(c1ccccc1)c1ccccc1 (stereo not drawn)	none
CCOC(=O)c1ccccc1NC(=O)c1ccc(NS(C)(=O)=O)cc1	D1 allo mod 19 | D1 PAM confirm 19196 | D1 ag no DA inactive | Isoprot counter active
COc1ccc(OC)c(N2C(=O)C(Cl)=C(N3CCCCC3)C2=O)c1	D1 allo mod 8.87 | D1 PAM confirm 6148 | D1 ag no DA inactive | Isoprot counter inactive
O=C(Nc1ccncc1)c1ccc2c(c1)C(=O)N(C1CCCCC1)C2=O	none (no result: tolC growth inh, D1 allo mod)
C=CCn1c(=O)/c(=C/c2ccc(F)cc2)s/c1=C(\C#N)c1nnc2n1CCCCC2	none
O=c1nc2scc(-c3ccccc3)n2c2ccccc12	D1 allo mod 3.39 | D1 PAM confirm 17356 | D1 ag no DA inactive | Isoprot counter inactive
CCCCCNC(=O)C(C#N)c1nc2ccccc2nc1N1CCCC1 (stereo not drawn)	none
CCCn1c(=O)c(C(=O)NCc2ccncc2)c(O)c2ccccc21	D1 allo mod 5.2 | D1 PAM confirm 6720 | D1 ag no DA inactive | Isoprot counter inactive
CCOC(=O)CCSc1nc(C)c2ccccc2n1	D1 allo mod 1.93 | D1 PAM confirm 6200 | D1 ag no DA inactive | Isoprot counter inactive
CS(=O)(=O)N(CCc1ccccc1)CC(=O)N1CCN(c2ccc(F)cc2)CC1	none (no result: tolC growth inh, PostGolgi ctrl, D1 allo mod, Ecoli WT expand, PostGolgi yeast)
Cc1cc(C)cc(NC(=O)OCCN2CCN(Cc3ccccc3)CCC2=O)c1	none (no result: tolC growth inh, PostGolgi ctrl, D1 allo mod, Ecoli WT expand, PostGolgi yeast)
COC(=O)c1sccc1NC(=O)Cn1nnc(-c2ccc(C)cc2)n1	D1 allo mod 2.42 | D1 PAM confirm inactive | D1 ag no DA inactive | Isoprot counter inactive
Cc1cccc(CCNS(=O)(=O)c2cnc[nH]2)c1	D1 allo mod 4.43 | D1 PAM confirm inactive | D1 ag no DA inactive | Isoprot counter inactive
CC(=O)Nc1ccc(S(=O)(=O)n2cnc3ccccc32)cc1	none (no result: tolC growth inh, D1 allo mod)
COc1ccc(S(=O)(=O)N2CCN(c3ccc4nnc(-c5ccc(F)cc5)n4n3)CC2)cc1	none
CC(N1CCOC1=O)S(=O)(=O)c1ccccc1 (stereo not drawn)	none (no result: tolC growth inh, D1 allo mod)
CC(=O)N1CCN(c2ccc(NC(=O)C(C)Oc3ccc(Cl)cc3Cl)cc2)CC1 (stereo not drawn)	none (no result: tolC growth inh, D1 allo mod)
S=c1[nH]nc(-c2ccco2)n1Cc1ccccc1	none (no result: D1 allo mod)
O=C(CCSc1nc2ccccc2o1)N1CCOCC1	D1 allo mod 3.58 | D1 PAM confirm 7988 | D1 ag no DA inactive | Isoprot counter inactive
N#Cc1c(N)oc(-c2ccc3c(c2)OCO3)c1-c1ccc2c(c1)OCO2	tolC growth inh 72.3, D1 allo mod 4.51 | D1 PAM confirm 26576 | D1 ag no DA inactive | Isoprot counter active
O=C(O)CCCC(=O)Nc1ccccc1Br	D1 allo mod 7.2 | D1 PAM confirm inactive | Isoprot counter inactive
CCCOC(=O)CCc1n[nH]c(=O)[nH]c1=O	none
Cc1ccc(SCCCn2cnc3ccccc3c2=O)cc1	none (no result: tolC growth inh, D1 allo mod)
O=C(CCSc1ccccc1)N1CCOCC1	none
CCCn1nc(NC(=O)c2cccs2)c2cc3ccccc3nc21	none (no result: tolC growth inh, D1 allo mod)
C#C[C@]1(O)CC[C@H]2[C@@H]3[C@H](C)CC4=C(CCC(=O)C4)[C@H]3CC[C@@]21C	none (no result: tolC growth inh, PostGolgi ctrl, D1 allo mod, Ecoli WT expand, PostGolgi yeast)
O=C(Cn1c(=O)n(Cc2ccc3c(c2)OCO3)c(=O)c2ccccc21)N1CCCc2ccccc21	PostGolgi ctrl 50, D1 allo mod 6 | D1 PAM confirm 10984 | D1 ag no DA inactive | Isoprot counter active
CCCNS(=O)(=O)c1cccc(C(=O)NC2CCCc3ccccc32)c1 (stereo not drawn)	none (no result: tolC growth inh, D1 allo mod)
O=C(CCC(=O)OCC(=O)c1ccccc1)Nc1cccc2cccnc12	none (no result: tolC growth inh, D1 allo mod)
N#Cc1c(N)n(C2CCCCC2)c2nc3ccccc3nc12	D1 allo mod 3.3 | D1 PAM confirm 10836 | D1 ag no DA inactive | Isoprot counter active
CCOc1cc(C(=O)Nc2ccc3c(c2)OCO3)ccc1OC(F)F	D1 allo mod 7.62 | D1 PAM confirm 13356 | D1 ag no DA inactive | Isoprot counter active
CCSc1nn2c(=O)c3ccccc3nc2s1	none (no result: tolC growth inh, D1 allo mod)
COc1ccc(C2CNC(=O)C2)cc1OC1CCCC1 (stereo not drawn)	D1 allo mod 45 (no result: PostGolgi ctrl, Ecoli WT expand, PostGolgi yeast) | D1 PAM confirm 20880 | Isoprot counter active
Cc1cccc(N(CC(=O)N/N=C/c2cc([N+](=O)[O-])ccc2Cl)S(C)(=O)=O)c1C	none (no result: tolC growth inh, D1 allo mod)
CC(C)(C)C1=Nn2c(nnc2C2CCCCC2)SC1	D1 allo mod 24 | D1 PAM confirm 19908 | D1 ag no DA inactive | Isoprot counter active
CNc1nc(NC)nc(-n2c(C(F)(F)F)nc3ccccc32)n1	D1 allo mod 8.02 | D1 PAM confirm 18112 | D1 ag no DA inactive | Isoprot counter active
CC(C)(C)Nc1nc(NC(C)(C)C)nc(-n2ccnc2)n1	PostGolgi ctrl 33, D1 allo mod 5.7 | D1 PAM confirm 17956 | D1 ag no DA inactive | Isoprot counter active
